Laboratory results: ChEMBL document CHEMBL2169749 (J Med Chem, 2012)
In brackets after ≈: the same amount, converted by molar mass.

Experiments:
[1] = Volume of distribution at steady state in Sprague-Dawley rat at 1 mg/kg, iv; type: ADME, organism-based; set-up: dose 1 mg/kg, route intravenous; details: in vivo, read-out: Vdss
Summary of the method: (§1)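 Sprague-Dawley rats given 1 mg/kg iv and po, compound dissolved in PEG400. Plasma obtained by centrifugation of collected blood, drug levels quantified by LC/MS/MS. Values are mean ± SD of n = 3.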

[2] = Permeability of the compound by PAMPA assay at pH 6.5; type: ADME; details: read-out: permeability
Summary of the method: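 PAMPA with pION membrane lipid, donor buffer pH 6.5, n = 2.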

[3] = Total clearance in Sprague-Dawley rat at 1 mg/kg, iv; type: ADME, organism-based; set-up: dose 1 mg/kg, route intravenous; details: in vivo; summary of the method: as §1
Rattus norvegicus [4] = assay: Antiinflammatory activity in rat assessed as inhibition of LPS-induced TNFalpha production at 1 mg/kg, po administered 4 hrs prior to LPS-challenge measured after 1 to 1.5 hrs by ELISA relative to vehicle-treated control; type: functional
Summary of the method: (§2)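 Rats dosed orally with compound suspended in 0.5% methylcellulose/0.1% Tween-80, 4 h before LPS (10 μg/animal, ip). At 1.0 or 1.5 h after LPS, retro-orbital blood collected into heparin under anesthesia. Plasma diluted one-fifth and assayed by rat TNF-α ELISA. Percent inhibition taken relative to vehicle group (n = 3−4).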

[5] = Intrinsic clearance in rat liver microsomes in presence of NADPH; type: ADME, Microsome; details: read-out: CLH
Summary of the method: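 Incubation with rat liver microsomes in the presence of an NADPH-generating system, n = 2.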

THP-1 = assay: Antiinflammatory activity in human THP1 cells assessed as inhibition of LPS-induced TNFalpha production after 20 hrs; type: functional, cell-based; details: THP-1, 20 h
Summary of the method: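 THP-1 human monocytic cells kept in RPMI 1640 with 10% FBS, penicillin and streptomycin at 37 °C, 5% CO2. Cells (1 × 10^5/well) stimulated with LPS (10 μg/mL final, E. coli 055:B5) with compound or 0.1% DMSO vehicle for 20 h at 37 °C. Supernatant TNF-α compared with DMSO control. IC50 given as mean of triplicate experiments.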

[6] = Half life in rat liver homogenate; type: ADME, tissue-based
[7] = Half life in Sprague-Dawley rat at 1 mg/kg, iv; type: ADME, organism-based; set-up: dose 1 mg/kg, route intravenous; details: in vivo; summary of the method: as §1
[8] = (§3) Oral bioavailability in Sprague-Dawley rat at 1 mg/kg; type: ADME, organism-based; details: Sprague-Dawley, in vivo; summary of the method: as §1
[9] = (§4) AUC in Sprague-Dawley rat at 1 mg/kg, po; type: ADME, organism-based, Plasma; set-up: dose 1 mg/kg, route oral; details: Sprague-Dawley, plasma; summary of the method: as §1
Rattus norvegicus [10] = assay: Antiinflammatory activity in Lewis rat assessed as suppression of Mycobacterium tuberculosis adjuvant-induced paw edema at 1 mg/kg, po administered QD from days 15 to 24 post adjuvant-challenge measured on day 25 relative to vehicle-treated control; type: functional
Summary of the method: (§5)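 Female Lewis rats, 7 weeks old; arthritis induced on day 0 by 0.5 mg M. tuberculosis in 50 μL liquid paraffin injected into right hind footpad. Randomized on day 15 (n ≥ 5) by left hind paw volume increase and body weight; drug suspended in 0.5% methylcellulose given orally once daily days 15–24. Left hind paw volume measured day 25 by water displacement plethysmometry; edema expressed as percentage of control.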

Rattus norvegicus [11] = assay: as §3; type: ADME, organism-based; details: in vivo; summary of the method: as §1
Rattus norvegicus [12] = assay: as §4; type: ADME, organism-based, Plasma; set-up: dose 1 mg/kg, route oral; details: in vivo; summary of the method: as §1
Rattus norvegicus [13] = assay: Antiinflammatory activity in rat assessed as inhibition of LPS-induced TNFalpha production at 3.2 mg/kg, po administered 4 hrs prior to LPS-challenge measured after 1 to 1.5 hrs by ELISA relative to vehicle-treated control; type: functional; summary of the method: as §2
Cytochrome P450 2C19 = Cytochrome P450 2C19 (Homo sapiens, UniProt P33261); assay: Inhibition of CYP2C19; type: ADME
[14] = molecular target: Mitogen-activated protein kinase 14 (Homo sapiens, UniProt Q16539); assay: Inhibition of human MAPK p38alpha by Z'-LYTE assay
Summary of the method: (§6)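 Human p38α or p38β kinase activity measured by Z′-Lyte kinase assay system.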

Cytochrome P450 1A2 = molecular target: T1, Cytochrome P450 1A2 (Homo sapiens, UniProt P05177); assay: Inhibition of CYP1A2; type: ADME
T1 sequence (P05177 whole entry): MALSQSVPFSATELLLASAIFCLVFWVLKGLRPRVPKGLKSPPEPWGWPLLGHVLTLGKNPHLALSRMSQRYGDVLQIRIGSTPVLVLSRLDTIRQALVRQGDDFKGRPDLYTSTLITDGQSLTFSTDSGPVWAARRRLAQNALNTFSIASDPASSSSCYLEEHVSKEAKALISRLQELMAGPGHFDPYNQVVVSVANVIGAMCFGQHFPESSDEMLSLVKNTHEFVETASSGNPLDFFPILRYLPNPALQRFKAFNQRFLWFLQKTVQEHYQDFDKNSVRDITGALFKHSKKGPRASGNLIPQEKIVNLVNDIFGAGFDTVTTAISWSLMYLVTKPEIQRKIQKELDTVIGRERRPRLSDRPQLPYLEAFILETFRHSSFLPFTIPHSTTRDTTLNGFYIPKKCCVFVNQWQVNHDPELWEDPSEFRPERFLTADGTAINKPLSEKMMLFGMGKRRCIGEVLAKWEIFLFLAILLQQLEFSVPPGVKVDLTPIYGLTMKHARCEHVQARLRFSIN

[15] = molecular target: Mitogen-activated protein kinase 9 (Homo sapiens, UniProt P45984); assay: Inhibition of human recombinant JNK2alpha2-mediated ATF-2 phosphorylation after 30 mins by immunoblotting method
[16] = molecular target: Voltage-gated inwardly rectifying potassium channel KCNH2 (Homo sapiens, UniProt Q12809); assay: Inhibition of human ERG by Rb ion flux assay
Cytochrome P450 2D6 = Cytochrome P450 2D6 (Homo sapiens, UniProt P10635); assay: Inhibition of CYP2D6; type: ADME
[17] = Solubility of the compound at pH 6.8; type: physicochemical; details: buffer
Rattus norvegicus [18] = assay: Antiinflammatory activity in po dosed rat assessed as inhibition of LPS-induced TNFalpha production administered 4 hrs prior to LPS-challenge measured after 1 to 1.5 hrs by ELISA relative to vehicle-treated control; type: functional; summary of the method: as §2
Cytochrome P450 2C9 = Cytochrome P450 2C9 (Homo sapiens, UniProt P11712); assay: Inhibition of CYP2C9; type: ADME
Rattus norvegicus [19] = assay: Antiinflammatory activity in po dosed Lewis rat assessed as suppression of Mycobacterium tuberculosis adjuvant-induced paw edema administered QD from days 15 to 24 post adjuvant-challenge measured on day 25 relative to vehicle-treated control; type: functional; details: 600 h; summary of the method: as §5
[20] = molecular target: Mitogen-activated protein kinase 11 (Homo sapiens, UniProt Q15759); assay: Inhibition of human MAPK p38beta by Z'-LYTE assay; summary of the method: as §6
Mitogen-activated protein kinase 11, sequence (Q15759 whole entry): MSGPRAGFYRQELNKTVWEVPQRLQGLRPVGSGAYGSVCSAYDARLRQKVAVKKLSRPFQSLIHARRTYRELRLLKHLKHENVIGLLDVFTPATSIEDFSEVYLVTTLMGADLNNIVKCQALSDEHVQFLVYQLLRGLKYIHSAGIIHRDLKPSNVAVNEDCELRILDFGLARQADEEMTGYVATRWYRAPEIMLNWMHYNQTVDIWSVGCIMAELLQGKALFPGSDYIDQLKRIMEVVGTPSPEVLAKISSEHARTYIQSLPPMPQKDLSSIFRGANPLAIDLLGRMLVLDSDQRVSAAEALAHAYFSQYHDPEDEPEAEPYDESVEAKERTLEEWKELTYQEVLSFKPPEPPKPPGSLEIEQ

Cytochrome P450 2C9, sequence (P11712 whole entry): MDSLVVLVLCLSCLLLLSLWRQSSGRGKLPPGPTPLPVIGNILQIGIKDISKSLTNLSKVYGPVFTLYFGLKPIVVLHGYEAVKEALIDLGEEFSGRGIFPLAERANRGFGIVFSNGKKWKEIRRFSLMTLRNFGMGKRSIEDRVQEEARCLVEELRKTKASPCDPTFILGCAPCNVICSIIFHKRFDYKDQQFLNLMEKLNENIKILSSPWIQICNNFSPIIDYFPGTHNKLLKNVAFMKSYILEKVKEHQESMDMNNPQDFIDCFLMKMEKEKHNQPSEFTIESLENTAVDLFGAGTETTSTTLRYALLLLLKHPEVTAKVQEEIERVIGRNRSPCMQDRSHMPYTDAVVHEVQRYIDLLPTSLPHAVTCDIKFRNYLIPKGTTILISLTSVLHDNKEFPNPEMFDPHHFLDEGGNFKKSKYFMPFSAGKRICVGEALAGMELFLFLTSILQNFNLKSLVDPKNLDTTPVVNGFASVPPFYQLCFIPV
Mitogen-activated protein kinase 9, sequence (P45984 whole entry): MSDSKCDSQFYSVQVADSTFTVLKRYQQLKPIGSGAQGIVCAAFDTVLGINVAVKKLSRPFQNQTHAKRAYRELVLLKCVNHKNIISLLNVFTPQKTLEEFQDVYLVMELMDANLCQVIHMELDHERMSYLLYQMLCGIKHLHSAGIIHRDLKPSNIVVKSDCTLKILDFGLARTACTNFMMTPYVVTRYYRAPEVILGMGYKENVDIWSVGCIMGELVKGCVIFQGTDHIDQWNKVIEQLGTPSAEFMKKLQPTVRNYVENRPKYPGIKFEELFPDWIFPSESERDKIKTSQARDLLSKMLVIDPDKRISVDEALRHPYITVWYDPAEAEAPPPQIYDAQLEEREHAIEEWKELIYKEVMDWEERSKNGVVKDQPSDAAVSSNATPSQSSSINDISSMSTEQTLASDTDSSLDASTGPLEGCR
Voltage-gated inwardly rectifying potassium channel KCNH2, sequence (Q12809 whole entry): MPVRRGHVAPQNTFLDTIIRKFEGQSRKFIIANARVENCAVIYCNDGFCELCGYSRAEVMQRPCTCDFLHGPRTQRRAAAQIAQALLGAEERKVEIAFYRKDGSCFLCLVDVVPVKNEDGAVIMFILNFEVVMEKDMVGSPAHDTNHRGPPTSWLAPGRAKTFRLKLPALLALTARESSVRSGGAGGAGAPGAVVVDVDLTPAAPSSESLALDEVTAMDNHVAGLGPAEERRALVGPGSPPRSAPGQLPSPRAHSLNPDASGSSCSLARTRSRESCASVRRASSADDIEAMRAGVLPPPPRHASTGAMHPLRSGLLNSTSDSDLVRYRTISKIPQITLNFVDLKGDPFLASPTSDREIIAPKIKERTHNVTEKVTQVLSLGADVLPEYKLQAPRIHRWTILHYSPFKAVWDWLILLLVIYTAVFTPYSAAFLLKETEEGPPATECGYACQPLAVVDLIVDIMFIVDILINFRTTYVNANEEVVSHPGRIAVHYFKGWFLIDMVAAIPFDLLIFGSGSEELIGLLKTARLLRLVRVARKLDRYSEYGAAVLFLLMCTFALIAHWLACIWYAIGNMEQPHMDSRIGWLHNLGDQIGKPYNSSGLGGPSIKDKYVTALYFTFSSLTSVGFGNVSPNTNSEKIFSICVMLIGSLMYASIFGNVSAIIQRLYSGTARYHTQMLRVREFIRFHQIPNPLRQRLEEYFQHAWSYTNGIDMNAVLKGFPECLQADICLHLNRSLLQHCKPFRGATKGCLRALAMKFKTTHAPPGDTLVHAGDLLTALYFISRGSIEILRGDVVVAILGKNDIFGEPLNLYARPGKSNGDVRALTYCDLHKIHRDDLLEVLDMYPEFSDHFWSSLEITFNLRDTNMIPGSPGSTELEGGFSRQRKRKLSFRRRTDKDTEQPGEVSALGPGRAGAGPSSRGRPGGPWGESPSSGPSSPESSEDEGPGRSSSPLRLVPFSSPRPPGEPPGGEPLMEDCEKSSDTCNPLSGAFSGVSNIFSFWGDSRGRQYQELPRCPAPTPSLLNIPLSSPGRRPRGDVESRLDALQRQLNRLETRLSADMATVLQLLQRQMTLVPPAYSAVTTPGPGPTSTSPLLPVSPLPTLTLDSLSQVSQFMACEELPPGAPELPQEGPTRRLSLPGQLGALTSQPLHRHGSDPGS
Cytochrome P450 2C19, sequence (P33261 whole entry): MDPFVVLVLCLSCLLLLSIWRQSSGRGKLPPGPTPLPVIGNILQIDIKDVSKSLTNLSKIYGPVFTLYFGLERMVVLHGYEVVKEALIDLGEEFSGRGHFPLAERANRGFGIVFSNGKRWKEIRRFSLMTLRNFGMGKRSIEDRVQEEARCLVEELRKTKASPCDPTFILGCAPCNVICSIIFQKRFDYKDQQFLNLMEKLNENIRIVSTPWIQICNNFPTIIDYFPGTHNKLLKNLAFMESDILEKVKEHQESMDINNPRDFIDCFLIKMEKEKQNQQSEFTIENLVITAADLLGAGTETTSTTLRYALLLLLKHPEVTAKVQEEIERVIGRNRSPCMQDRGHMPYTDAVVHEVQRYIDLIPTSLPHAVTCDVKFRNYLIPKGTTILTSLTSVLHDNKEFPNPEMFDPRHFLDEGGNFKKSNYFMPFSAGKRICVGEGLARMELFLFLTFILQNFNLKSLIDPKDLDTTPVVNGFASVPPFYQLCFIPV
Mitogen-activated protein kinase 14, sequence (Q16539 whole entry, looked up): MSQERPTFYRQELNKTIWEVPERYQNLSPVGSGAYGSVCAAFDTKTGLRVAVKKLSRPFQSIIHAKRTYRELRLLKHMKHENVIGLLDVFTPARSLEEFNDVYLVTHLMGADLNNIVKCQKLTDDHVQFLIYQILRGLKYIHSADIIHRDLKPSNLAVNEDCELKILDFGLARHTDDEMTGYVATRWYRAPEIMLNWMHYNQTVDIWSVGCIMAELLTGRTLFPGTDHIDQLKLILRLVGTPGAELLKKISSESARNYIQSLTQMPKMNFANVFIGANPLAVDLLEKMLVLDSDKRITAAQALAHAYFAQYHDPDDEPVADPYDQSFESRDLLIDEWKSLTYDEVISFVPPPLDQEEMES
Cytochrome P450 2D6, sequence (P10635 whole entry): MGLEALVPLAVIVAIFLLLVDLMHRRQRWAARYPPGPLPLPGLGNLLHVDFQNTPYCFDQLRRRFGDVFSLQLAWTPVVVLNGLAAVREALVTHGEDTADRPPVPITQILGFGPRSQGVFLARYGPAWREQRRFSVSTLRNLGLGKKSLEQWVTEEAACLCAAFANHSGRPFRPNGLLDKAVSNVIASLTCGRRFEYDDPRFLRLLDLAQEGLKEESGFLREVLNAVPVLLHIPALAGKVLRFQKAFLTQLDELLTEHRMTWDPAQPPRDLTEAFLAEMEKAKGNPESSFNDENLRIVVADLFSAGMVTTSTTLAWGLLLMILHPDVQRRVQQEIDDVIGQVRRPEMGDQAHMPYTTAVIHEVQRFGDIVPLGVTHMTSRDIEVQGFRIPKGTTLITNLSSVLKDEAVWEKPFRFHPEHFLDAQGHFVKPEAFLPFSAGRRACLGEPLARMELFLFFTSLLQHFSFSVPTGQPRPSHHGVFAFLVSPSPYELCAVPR

SMILES | Vd [1] | Papp [2] | inhibition in vivo at 1 mg/kg (Rattus norvegicus [4]) | IC50 (THP-1) | half-life [7] | Activity (Rattus norvegicus [10]) | other results
CNc1c(-c2ccc(=O)n(-c3ccccc3C)n2)c(-c2ccc(F)cc2)nn1C | 0.65 L/kg | 30 ×10⁻⁶ cm/s | 86% | 6 nM | 0.66 h | 37% | clearance [3]: 20.6 mL/min/kg; CLint scaled [5]: 213 mL/min/kg; half-life [6]: 0.66 h; bioavailability [8]: 28.6%; AUC [9]: 235 ng·h/mL
Cc1ccccc1-n1nc(-c2c(-c3ccc(F)cc3)nn3c2NC[C@@H](O)C3)ccc1=O | 1.23 L/kg | 16 ×10⁻⁶ cm/s | 94% | 0.85 nM | 3.89 h | 61.4% | F (Rattus norvegicus [11]): 67.7%; AUC (Rattus norvegicus [12]): 763 ng·h/mL
Cc1ccccc1-n1nc(-c2c(-c3ccc(F)cc3)nn3cc(CO)cnc23)ccc1=O |  |  | 11% | 23 nM |  |  | 
Cc1ccccc1-n1nc(-c2c(-c3ccc(F)cc3)nn3c2NCCC3)ccc1=O |  | 30 ×10⁻⁶ cm/s | 93% | 1 nM |  |  | CLint scaled [5]: 94 mL/min/kg
Cc1ccccc1-n1nc(-c2c(-c3ccc(F)cc3)nn3c2NC[C@H](CO)C3)ccc1=O | 1.11 L/kg |  | 92% | 0.95 nM | 3.82 h | 59.7% | F (Rattus norvegicus [11]): 103.6%; AUC (Rattus norvegicus [12]): 1217 ng·h/mL
Cc1ccccc1-n1nc(-c2c(-c3ccc(F)cc3)nn3c2N[C@@H](CO)CC3)ccc1=O |  | 23 ×10⁻⁶ cm/s | 98% | 0.46 nM |  |  | 
O=c1ccc(-c2c(-c3ccccc3)nn3ccccc23)nn1CC1(O)CCCCC1 |  |  |  | 14 nM |  |  | CLint scaled [5]: 195 mL/min/kg; inhibition in vivo at 3.2 mg/kg (Rattus norvegicus [13]): 43%
Cc1ccccc1-n1nc(-c2c(-c3ccc(F)cc3)nn3c2N[C@H](CO)CC3)ccc1=O | 0.98 L/kg | 22 ×10⁻⁶ cm/s | 98% | 0.37 nM | 5.95 h | 62.3% | clearance [3]: 3.8 mL/min/kg; bioavailability [8]: 100%; AUC [9]: 4500 ng·h/mL
Cc1ccccc1-n1nc(-c2c(-c3ccc(F)cc3)nn3c2NCC3)ccc1=O |  |  |  | 106 nM |  |  | 
Cc1ccccc1-n1nc(-c2c(-c3ccc(F)cc3)nn3c2NC[C@H](O)C3)ccc1=O | 4.21 L/kg | 17 ×10⁻⁶ cm/s | 89% | 1.8 nM | 9.01 h | 51% | F (Rattus norvegicus [11]): 81%; AUC (Rattus norvegicus [12]): 457 ng·h/mL
Cc1ccccc1-n1nc(-c2c(-c3ccc(F)cc3)nn3c2NC[C@@H](CO)C3)ccc1=O [AS1940477] | 0.77 L/kg | 19.7 ×10⁻⁶ cm/s | 92% | 0.6 nM | 5.15 h | 71.3% | IC50 (Cytochrome P450 2C19): > 50000 nM; IC50 [14]: 11 nM; IC50 (Cytochrome P450 1A2): > 50000 nM; IC50 [15]: > 10000 nM; IC50 [16]: > 100000 nM; IC50 (Cytochrome P450 2D6): > 50000 nM; F (Rattus norvegicus [11]): 61.8%; AUC (Rattus norvegicus [12]): 1518 ng·h/mL; solubility [17]: 42 µg/mL (≈ 97.3 µM); ED50 (Rattus norvegicus [18]): 0.05 mg/kg; IC50 (Cytochrome P450 2C9): 19000 nM; ED30 (Rattus norvegicus [19]): 0.15 mg/kg; IC50 [20]: 36 nM
O=c1ncn2nc(Sc3ccc(F)cc3F)ccc2c1-c1c(Cl)cccc1Cl [NEFLAMAPIMOD] |  |  |  |  |  |  | ED50 (Rattus norvegicus [18]): 39.9 mg/kg; ED30 (Rattus norvegicus [19]): 92 mg/kg
Cc1ccc(-n2nc(C(C)(C)C)cc2NC(=O)Nc2ccc(OCCN3CCOCC3)c3ccccc23)cc1 [DORAMAPIMOD] |  |  |  |  |  |  | ED50 (Rattus norvegicus [18]): 2.6 mg/kg; ED30 (Rattus norvegicus [19]): 5.8 mg/kg
Cc1ccccc1-n1nc(-c2c(-c3ccc(F)cc3)nn3c2OCCC3)ccc1=O |  |  | 33% | 10 nM |  |  | 
Cc1ccccc1-n1nc(-c2c(-c3ccc(F)cc3)nn3c2NCC(CN2CCN(C)CC2)C3)ccc1=O (centres undefined) |  | 21 ×10⁻⁶ cm/s | 88% | 1.1 nM |  |  | 
